ChEMBL document CHEMBL4665800, “Biased Agonism at Nociceptin/Orphanin FQ Receptors: A Structure Activity Study on N/OFQ(1-13)-NH” (J Med Chem, 2020)
Starred links: 1 amine or outer side, 2 acyl side, 3 side chain; linkers in the order of their positions; H or OH if unused. Positions of bridges follow the written chain, without caps; N, C: chain ends. Non-standard residues stand in square brackets, D forms with d. Residues, ends and D or L forms follow the SMILES beside them. Chains are numbered I, II in the order given. *: point of attachment. X1 = CCCCCCCCCCCCCCCC(=O)NCCCN1C(=O)CC(*)C1=O; X2 = O=C1CC([*:1])C(=O)N1CCCC(=O)[*:2]; Ac5c = NC1(C(=O)O)CCCC1; Ac3c = NC1(C(=O)O)CC1; Aib = CC(C)(N)C(=O)O

Key:
Nociceptin receptor [1] = biological target: T1, Nociceptin receptor (Homo sapiens, UniProt P41146); experiment: Agonist activity at NOP (unknown origin) expressed in HEK293 cell membranes co-expressing Gbeta1-RGFP protein assessed as induction of G protein activation incubated for 15 mins by BRET assay; assay type: cell-based
T1 sequence (P41146 whole entry): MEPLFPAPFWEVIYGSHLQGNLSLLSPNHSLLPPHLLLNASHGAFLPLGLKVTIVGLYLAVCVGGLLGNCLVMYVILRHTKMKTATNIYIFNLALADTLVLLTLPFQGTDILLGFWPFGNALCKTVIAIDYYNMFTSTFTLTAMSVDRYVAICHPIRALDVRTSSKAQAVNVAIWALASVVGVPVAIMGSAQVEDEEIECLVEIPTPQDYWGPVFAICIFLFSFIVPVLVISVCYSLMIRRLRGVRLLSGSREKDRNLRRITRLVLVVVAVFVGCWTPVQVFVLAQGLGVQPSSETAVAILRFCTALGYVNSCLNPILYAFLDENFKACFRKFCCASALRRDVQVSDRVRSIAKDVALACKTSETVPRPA
Method in brief: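 Membranes (3 μg protein) from HEK293 cells stably co-expressing NOP-RLuc and Gβ1-RGFP, in DPBS. Coelenterazine 5 μM final; ligands in PBS–BSA 0.01%. BRET ratio (RGFP 510 nm / RLuc 460 nm) read 15 min after agonist, room temperature. Values are vehicle-subtracted stimulated BRET ratio. Mean of five experiments in duplicate.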

Nociceptin receptor [2] = biological target: T1, Nociceptin receptor; experiment: Agonist activity at NOP (unknown origin) […] assessed as induction of beta-arrestin2 activation incubated for 15 mins by BRET assay; assay type: cell-based, HEK293
Nociceptin receptor [3] = biological target: T1, Nociceptin receptor; experiment: Bias factor, selectivity for agonist activity at NOP (unknown origin) expressed in HEK293 cell membranes co-expressing beta-arrestin2-RGFP protein assessed as induction of beta-arrestin2 activation to agonist activity at NOP (unknown origin) expressed in HEK293 cell membranes co-expressing Gbeta1-RGFP protein assessed as induction of G protein activation; assay type: cell-based
Method in brief: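 Concentration–response curves in the NOP G protein and β-arrestin 2 BRET assays were fitted to the Black–Leff operational model. Mean of at least five experiments with 95% confidence limits.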

Compound | EC50 (Nociceptin receptor [1]) | EC50 (Nociceptin receptor [2]) | Selectivity Index (Nociceptin receptor [3])
C[C@H](NC(=O)CNC(=O)[C@@H](NC(=O)[C@H](Cc1ccccc1)NC(=O)CNC(=O)CNC(=O)[C@@H](N)Cc1ccccc1)[C@@H](C)O)C(=O)N[C@@H](CCCNC(=N)N)C(=O)N[C@@H](CCCCN)C(=O)N[C@@H](CO)C(=O)N[C@@H](C)C(=O)N[C@@H](CCCNC(=N)N)C(=O)N[C@@H](CCCCN)C(=O)N[C@@H](CSC1CC(=O)N(CCCC(=O)NCC(=O)N[C@@H](CC(=O)O)C(=O)NCC(=O)N[C@@H](CC(=O)O)C(=O)NCC(=O)N[C@@H](CC(=O)O)C(=O)NCC(=O)N[C@@H](CC(=O)O)C(=O)NCC(=O)N[C@@H](CC(=O)O)C(=O)NCC(=O)N[C@@H](CC(=O)O)C(N)=O)C1=O)C(N)=O (some centres not stated) (I: H-FGGFTGARKSARKC-NH2 / II: GDGDGDGDGDGD-NH2; linker I:14-II:N via X2) | 17.8 nM | 49 nM | 0.81
H-FGGFAGARKSARK-NH2 | 75.9 nM | 741 nM | 0.4
H-FGGFTAARKSARK-NH2 | 21.9 nM | 79.4 nM | 0.04
H-FGGFNGARKSARK-NH2 | 9.33 nM | 27.5 nM | 
C[C@H](NC(=O)[C@H](CO)NC(=O)[C@H](CCCCN)NC(=O)[C@H](CCCNC(=N)N)NC(=O)C1(NC(=O)CNC(=O)[C@@H](NC(=O)[C@H](Cc2ccccc2)NC(=O)CNC(=O)CNC(=O)[C@@H](N)Cc2ccccc2)[C@@H](C)O)CCCC1)C(=O)N[C@@H](CCCNC(=N)N)C(=O)N[C@@H](CCCCN)C(N)=O (H-FGGFTG[Ac5c]RKSARK-NH2) |  |  | 0.08
C[C@H](NC(=O)CCCN1C(=O)CC(SC[C@H](NC(=O)[C@H](CCCCN)NC(=O)[C@H](CCCNC(=N)N)NC(=O)[C@H](C)NC(=O)[C@H](CO)NC(=O)[C@H](CCCCN)NC(=O)[C@H](CCCNC(=N)N)NC(=O)[C@H](C)NC(=O)CNC(=O)[C@@H](NC(=O)[C@H](Cc2ccccc2)NC(=O)CNC(=O)CNC(=O)[C@@H](N)Cc2ccccc2)[C@@H](C)O)C(N)=O)C1=O)C(=O)N[C@@H](Cc1cnc[nH]1)C(=O)N[C@@H](C)C(=O)N[C@@H](Cc1cnc[nH]1)C(=O)N[C@@H](C)C(=O)N[C@@H](Cc1cnc[nH]1)C(=O)N[C@@H](C)C(=O)N[C@@H](Cc1cnc[nH]1)C(=O)N[C@@H](C)C(=O)N[C@@H](Cc1cnc[nH]1)C(=O)N[C@@H](C)C(=O)N[C@@H](Cc1cnc[nH]1)C(N)=O (some centres not stated) (I: H-FGGFTGARKSARKC-NH2 / II: AHAHAHAHAHAH-NH2; linker I:14-II:N via X2) | 7.94 nM | 9.33 nM | -0.05
C[C@H](NC(=O)CCCN1C(=O)CC(SC[C@H](NC(=O)[C@H](CCCCN)NC(=O)[C@H](CCCNC(=N)N)NC(=O)[C@H](C)NC(=O)[C@H](CO)NC(=O)[C@H](CCCCN)NC(=O)[C@H](CCCNC(=N)N)NC(=O)[C@H](C)NC(=O)CNC(=O)[C@@H](NC(=O)[C@H](Cc2ccccc2)NC(=O)CNC(=O)CNC(=O)[C@@H](N)Cc2ccccc2)[C@@H](C)O)C(N)=O)C1=O)C(=O)N[C@@H](CC(=O)O)C(=O)N[C@@H](C)C(=O)N[C@@H](CC(=O)O)C(=O)N[C@@H](C)C(=O)N[C@@H](CC(=O)O)C(=O)N[C@@H](C)C(=O)N[C@@H](CC(=O)O)C(=O)N[C@@H](C)C(=O)N[C@@H](CC(=O)O)C(=O)N[C@@H](C)C(=O)N[C@@H](CC(=O)O)C(N)=O (some centres not stated) (I: H-FGGFTGARKSARKC-NH2 / II: ADADADADADAD-NH2; linker I:14-II:N via X2) | 24 nM | 93.3 nM | 0.51
CCCCCCCCCCCCCCCC(=O)NCCCN1C(=O)CC(SC[C@H](NC(=O)[C@H](C)NC(=O)[C@H](CO)NC(=O)[C@H](CCCCN)NC(=O)[C@H](CCCNC(=N)N)NC(=O)[C@H](C)NC(=O)CNC(=O)[C@@H](NC(=O)[C@H](Cc2ccccc2)NC(=O)CNC(=O)CNC(=O)[C@@H](N)Cc2ccccc2)[C@@H](C)O)C(=O)N[C@@H](CCCCN)C(N)=O)C1=O (some centres not stated) (H-FGGFTGARKSAC(X1)K-NH2) | 0.525 nM | 22.4 nM | 
C[C@H](NC(=O)CNC(=O)[C@@H](NC(=O)[C@H](Cc1ccccc1)NC(=O)CNC(=O)CNC(=O)[C@@H](N)Cc1ccccc1)[C@@H](C)O)C(=O)N[C@@H](CCCNC(=N)N)C(=O)N[C@@H](CCCCN)C(=O)N[C@@H](CO)C(=O)NC1(C(=O)N[C@@H](CCCNC(=N)N)C(=O)N[C@@H](CCCCN)C(N)=O)CCCC1 (H-FGGFTGARKS[Ac5c]RK-NH2) |  |  | 0.31
CCCCCCCCCCCCCCCC(=O)NCCCN1C(=O)CC(SC[C@H](NC(=O)[C@H](CO)NC(=O)[C@H](CCCCN)NC(=O)[C@H](CCCNC(=N)N)NC(=O)[C@H](C)NC(=O)CNC(=O)[C@@H](NC(=O)[C@H](Cc2ccccc2)NC(=O)CNC(=O)CNC(=O)[C@@H](N)Cc2ccccc2)[C@@H](C)O)C(=O)N[C@@H](CCCNC(=N)N)C(=O)N[C@@H](CCCCN)C(N)=O)C1=O (some centres not stated) (H-FGGFTGARKSC(X1)RK-NH2) | 0.437 nM | 34.7 nM | 1.11
C[C@H](NC(=O)CNC(=O)[C@@H](NC(=O)[C@H](Cc1ccccc1)NC(=O)CNC(=O)CNC(=O)[C@@H](N)Cc1ccccc1)[C@@H](C)O)C(=O)N[C@@H](CCCNC(=N)N)C(=O)N[C@@H](CCCCN)C(=O)N[C@@H](CO)C(=O)NC(C)(C)C(=O)N[C@@H](CCCNC(=N)N)C(=O)N[C@@H](CCCCN)C(N)=O (H-FGGFTGARKS[Aib]RK-NH2) |  |  | 0.29
H-FGAFTGARKSARK-NH2 | 13.2 nM | 28.8 nM | -0.21
CCCCCCCCCCCCCCCC(=O)NCCCN1C(=O)CC(SC[C@H](NC(=O)[C@H](CCCNC(=N)N)NC(=O)[C@H](C)NC(=O)[C@H](CO)NC(=O)[C@H](CCCCN)NC(=O)[C@H](CCCNC(=N)N)NC(=O)[C@H](C)NC(=O)CNC(=O)[C@@H](NC(=O)[C@H](Cc2ccccc2)NC(=O)CNC(=O)CNC(=O)[C@@H](N)Cc2ccccc2)[C@@H](C)O)C(N)=O)C1=O (some centres not stated) (H-FGGFTGARKSARC(X1)-NH2) | 1.26 nM | 55 nM | 0.7
C[C@H](NC(=O)CNC(=O)[C@@H](NC(=O)[C@H](Cc1ccccc1)NC(=O)CNC(=O)CNC(=O)[C@@H](N)Cc1ccccc1)[C@@H](C)O)C(=O)N[C@@H](CCCNC(=N)N)C(=O)N[C@@H](CCCCN)C(=O)N[C@@H](CO)C(=O)N[C@@H](C)C(=O)N[C@@H](CCCNC(=N)N)C(=O)N[C@@H](CCCCN)C(=O)N[C@@H](CSC1CC(=O)N(CCCC(=O)NCC(=O)N[C@@H](Cc2cnc[nH]2)C(=O)NCC(=O)N[C@@H](Cc2cnc[nH]2)C(=O)NCC(=O)N[C@@H](Cc2cnc[nH]2)C(=O)NCC(=O)N[C@@H](Cc2cnc[nH]2)C(=O)NCC(=O)N[C@@H](Cc2cnc[nH]2)C(=O)NCC(=O)N[C@@H](Cc2cnc[nH]2)C(N)=O)C1=O)C(N)=O (some centres not stated) (I: H-FGGFTGARKSARKC-NH2 / II: GHGHGHGHGHGH-NH2; linker I:14-II:N via X2) | 4.27 nM | 12.6 nM | 0.17
C[C@H](NC(=O)CNC(=O)[C@@H](NC(=O)[C@H](Cc1ccccc1)NC(=O)CNC(=O)CNC(=O)[C@@H](N)Cc1ccccc1)[C@@H](C)O)C(=O)N[C@@H](CCCNC(=N)N)C(=O)N[C@@H](CCCCN)C(=O)N[C@@H](CO)C(=O)N[C@@H](C)C(=O)N[C@@H](CCCNC(=N)N)C(=O)N[C@@H](CCCCN)C(=O)N[C@@H](CSC1CC(=O)N(CCCC(=O)N[C@@H](CCCCN)C(=O)N[C@@H](CCCCN)C(=O)N[C@@H](CCCCN)C(=O)N[C@@H](CCCCN)C(=O)N[C@@H](CCCCN)C(=O)N[C@@H](CCCCN)C(N)=O)C1=O)C(N)=O (some centres not stated) | 0.0871 nM | 6.03 nM | 0.83
H-FGGFVGARKSARK-NH2 | 11.5 nM | 41.7 nM | 0.09
C[C@H](NC(=O)[C@H](CO)NC(=O)[C@H](CCCCN)NC(=O)[C@H](CCCNC(=N)N)NC(=O)C1(NC(=O)CNC(=O)[C@@H](NC(=O)[C@H](Cc2ccccc2)NC(=O)CNC(=O)CNC(=O)[C@@H](N)Cc2ccccc2)[C@@H](C)O)CC1)C(=O)N[C@@H](CCCNC(=N)N)C(=O)N[C@@H](CCCCN)C(N)=O (H-FGGFTG[Ac3c]RKSARK-NH2) |  |  | 0.4
C[C@H](NC(=O)CCCN1C(=O)CC(SC[C@H](NC(=O)[C@H](CCCCN)NC(=O)[C@H](CCCNC(=N)N)NC(=O)[C@H](C)NC(=O)[C@H](CO)NC(=O)[C@H](CCCCN)NC(=O)[C@H](CCCNC(=N)N)NC(=O)[C@H](C)NC(=O)CNC(=O)[C@@H](NC(=O)[C@H](Cc2ccccc2)NC(=O)CNC(=O)CNC(=O)[C@@H](N)Cc2ccccc2)[C@@H](C)O)C(N)=O)C1=O)C(=O)N[C@@H](CCCCN)C(=O)N[C@@H](C)C(=O)N[C@@H](CCCCN)C(=O)N[C@@H](C)C(=O)N[C@@H](CCCCN)C(=O)N[C@@H](C)C(=O)N[C@@H](CCCCN)C(=O)N[C@@H](C)C(=O)N[C@@H](CCCCN)C(=O)N[C@@H](C)C(=O)N[C@@H](CCCCN)C(N)=O (some centres not stated) (I: H-FGGFTGARKSARKC-NH2 / II: AKAKAKAKAKAK-NH2; linker I:14-II:N via X2) | 0.794 nM | 17.4 nM | 1.18
C[C@H](NC(=O)CNC(=O)[C@@H](NC(=O)[C@H](Cc1ccccc1)NC(=O)CNC(=O)CNC(=O)[C@@H](N)Cc1ccccc1)[C@@H](C)O)C(=O)N[C@@H](CCCNC(=N)N)C(=O)N[C@@H](CCCCN)C(=O)N[C@@H](CO)C(=O)N[C@@H](C)C(=O)N[C@@H](CCCNC(=N)N)C(=O)N[C@@H](CCCCN)C(=O)N[C@@H](CSC1CC(=O)N(CCCC(=O)NCC(=O)N[C@@H](CCCCN)C(=O)NCC(=O)N[C@@H](CCCCN)C(=O)NCC(=O)N[C@@H](CCCCN)C(=O)NCC(=O)N[C@@H](CCCCN)C(=O)NCC(=O)N[C@@H](CCCCN)C(=O)NCC(=O)N[C@@H](CCCCN)C(N)=O)C1=O)C(N)=O (some centres not stated) (I: H-FGGFTGARKSARKC-NH2 / II: GKGKGKGKGKGK-NH2; linker I:14-II:N via X2) | 1.1 nM | 14.5 nM | 1.11
